# Screens from PubChem.
# TNF necrop inh = blocks TNF-alpha induced death of Jurkat FADD-/- cells | Jurkat FADD-/- TNF necroptosis rescue, ATP luminescence, 24 h; 0 = TNF only, 100 = no-TNF cells | activation (protection from cell death), % at 10 µM | hit rate 0.068% among 220,000;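 active means activation, meaning protection from cell death, of at least 50% relative to plate controls; inactive means activation below 50%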;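 further: necroptosis triggered by 40 ng/mL TNF-alpha added together with compound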
# TNAP inh no acc = TNAP (human) inhibition, acceptor-free conditions. AID 1012. purified TNAP, CDP-star luminescence, 30 min. P05186. inhibition, % at 20 µM. hit rate 0.26% among 200,000;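 active means tissue-nonspecific alkaline phosphatase inhibition above about 50% at 20 µM in the single-dose screen, limit read from the data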;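 further: 0% = DMSO negative control and 100% = EDTA positive control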
# Target sequence (P05186 whole entry, looked up): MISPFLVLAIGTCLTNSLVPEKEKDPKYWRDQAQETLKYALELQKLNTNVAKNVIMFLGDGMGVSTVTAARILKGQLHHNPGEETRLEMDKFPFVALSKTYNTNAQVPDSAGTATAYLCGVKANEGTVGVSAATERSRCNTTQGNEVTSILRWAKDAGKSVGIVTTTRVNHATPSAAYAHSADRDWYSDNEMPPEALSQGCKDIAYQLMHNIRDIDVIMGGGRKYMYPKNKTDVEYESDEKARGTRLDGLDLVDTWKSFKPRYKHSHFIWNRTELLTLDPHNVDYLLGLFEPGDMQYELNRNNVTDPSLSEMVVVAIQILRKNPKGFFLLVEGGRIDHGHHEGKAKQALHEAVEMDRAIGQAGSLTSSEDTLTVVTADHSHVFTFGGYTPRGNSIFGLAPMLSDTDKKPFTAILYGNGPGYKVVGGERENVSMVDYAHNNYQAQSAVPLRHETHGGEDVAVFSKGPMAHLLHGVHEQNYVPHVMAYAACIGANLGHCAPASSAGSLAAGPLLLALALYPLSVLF
# SDO1 yeast rescue = compounds rescuing growth of sdo1-depleted yeast, bone marrow failure model; S. cerevisiae sdo1-depleted JHY4D growth rescue, OD600 30 h; active compounds read high; pdr5 snq2 efflux-pump mutant strain; z-score at 10 µM; hit rate 0.21% among 140,000; AID 817;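 active means z-score above 3 at both the 24 hr and the 30 hr optical density reads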;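 further: z-score against mean and SD of all compound wells on the same plate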
# L929 necroptosis = blocks zVAD induced death of L929 cells; hit rate 0.38% among 220,000; viability rescue, % at 10 µM; L929 zVAD necroptosis rescue, ATP luminescence, 24 h; with zVAD 60 µM;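 active means activation, scaled between plate controls, above about 75%, limit read from the data; inactive means activation under that limit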;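 further: 0% = zVAD with DMSO and 100% = DMSO alone without zVAD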
# TNAP act hi DEA = TNAP (human) activation, high acceptor; P05186; purified TNAP, CDP-star luminescence, 1 M DEA, 30 min; active compounds read high; 0 = EDTA background, 1 = DMSO-only activity; activation factor at 20 µM; 200,000 tested, under 10 active;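 active means activation factor at least 2 at 20 µM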
#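 Dosing: 20 µM single point. System: human TNAP. Amount: TNAP 1/800 final. Incubation: 30 min, room temperature. Read-out: TNAP activation factor scaled between EDTA and DMSO control wells. Signal: luminescence from CDP-star hydrolysis. Medium: 1 M DEA, pH 9.8, Mg2+, Zn2+. Control set: EDTA negative control, DMSO positive control.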
# TNAP inh hi DEA = blocks human TNAP under high phosphate acceptor concentration; inhibition, % at 20 µM; hit rate 0.03% among 200,000; purified TNAP, CDP-star luminescence, 1 M DEA;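 active means over 50% inhibition of tissue-nonspecific alkaline phosphatase at 20 µM in the single-dose screen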;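 further: plate controls were DMSO wells for no effect and EDTA-quenched wells as full inhibition for full effect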
# * marks the source's active call; other numbers are inactive results; . = no result given. Shown are actives, neighbours in structure and some others; about 0.81% of the full set was active somewhere.
SMILES,TNF necrop inh,TNAP inh no acc,SDO1 yeast rescue,L929 necroptosis,TNAP act hi DEA,TNAP inh hi DEA
CC[n+]1ccc(/C=C/c2ccc(N(C)C)cc2)c2ccccc21,-11,52*,.,-3,0.5,54*
COC(=O)c1nc2cc(C)ccn2c1F,2,-2,-0.02,4,1,1
O=C(c1ccccc1F)c1cc2c(cc1[N+](=O)[O-])OCCO2,0,-3,.,1,1,0
COc1ccc(OC)c(-n2c(=S)[nH]c3c(sc(=S)n3-c3ccccc3)c2=O)c1,0,-6,.,1,1,0
CCN(CC)CCNC(=O)c1ccc2c(c1)ncn2C1CCCCC1,0,-14,-0.12,93*,1.1,-6
Cc1[nH][nH]c(=O)c1C(c1c(C)[nH][nH]c1=O)c1cn(Cc2cccc3ccccc23)c2ccccc12,-23,-12,-0.78,0,0.8,16
NC(=S)Nc1nc2ccccc2[nH]c1=O,-2,71*,1.1,1,0.8,16
O=C(COc1ccccc1Cl)NC(=O)NC1CCCC1,57*,-11,-0.41,1,1,-5
CS(=O)(=O)c1ccc(Cl)c(NC(=O)Cc2c(F)cccc2Cl)c1,0,-12,.,1,1,-4
CCCC(=O)n1nc(-c2ccc(Cl)cc2)nc1SC,-1,53*,0.86,0,1,2
O=C(COC(=O)c1oc2ccccc2c1COc1ccccc1)NCCN1C(=O)CSC1=O,1,-4,-1.1,0,1,1
Cc1cc(C(=O)CSc2n[nH]c(-c3ccccc3F)n2)c(C)n1Cc1cccs1,-1,91*,-1.7,-1,1,2
c1ccc(CN=C2NN=C(c3ccccc3)CS2)cc1,16,-10,.,2,1,1
Cc1nn(Cc2ccccc2)c(N)c1-c1ccccc1,-1,-8,0.82,1,1.1,-7
Cc1nc2oc3ccccc3c(=O)c2c(=O)n1Cc1ccccc1,60*,-10,0.05,3,1,-4
O=C(O)CNC(=O)/C=C/c1ccc(Cl)cc1Cl,1,60*,.,1,1,1
CC(C)c1nc(SCC(=O)Nc2cccc(S(N)(=O)=O)c2)n[nH]1,0,57*,0.15,1,1,-2
COc1ccc(C2CC(=O)Nc3n[nH]c(-c4ccccc4)c32)cc1OC (stereo unspecified),-1,64*,.,12,1,-1
COc1ccc(OC)c(C2CC(=O)Nc3n[nH]c(-c4ccccc4)c32)c1 (stereo unspecified),-3,34,.,0,1,-3
CC1CCCCN1C(=O)COC(=O)c1n[nH]c2ccccc12 (stereo unspecified),-1,55*,-0.41,0,1,-3
CC1(C)CC(=O)c2c(Cc3ccccc3)n[nH]c2C1,18,88*,-0.39,0,1,-2
Cc1nn(Cc2ccccc2)c(N)c1C#N,54*,-11,0.23,1,1,-4
Clc1cc2nc[nH]c2cc1Cl,2,.,.,2,.,.
N/C(COc1ncn(-c2ccccc2)n1)=N\S(=O)(=O)c1ccc(Cl)cc1Cl,0,63*,.,1,0.5,48
Brc1ccc(C2NCCS2)cc1 (stereo unspecified),2,72*,.,4,1,2
Cc1ccc2c(c1)C1CN(C)CCC1N2C(=O)c1cccc(S(=O)(=O)N(C)C)c1 (stereo unspecified),1,-5,.,0,1,-1
O=C1c2ccccc2C(=O)N1CCCc1nc2ccccc2c(=O)n1CCCn1ccnc1,-7,53*,0.95,0,0.8,17
Cc1ccc(SCC(=O)N2N=CCC2c2ccccc2)cc1 (stereo unspecified),68*,-16,.,7,1,-1
CCc1c(C)[nH]c2nc3ccccc3n2c1=O,0,51*,-0.1,-1,1,-1
